Assay [1] relates to Radical scavenging activity. Kind of assay: Antioxidant activity assessed as ratio of drug concentration to DPPH concentration causing 50% DPPH radical scavenging activity […]. Type of assay: functional. On the technique in general: DPPH is a stable violet radical that fades when it is reduced.
Assay [2] is described as follows: Antioxidant activity assessed as protection against peroxyl radical-induced alkaline phosphatase oxidation by fluorimetric assay. Type of assay: functional. The method, boiled down: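 Microplate assay on pure compounds measuring protection of alkaline phosphatase (ALP) against peroxyl radical-induced loss of activity. EC50 is the antioxidant concentration that protects ALP to 50% from this loss, reported as pEC50.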

The subject of the next assay is Plasmodium falciparum. The assay is described as follows: Antiplasmodial activity against chloroquine-sensitive Plasmodium falciparum 3D7 by [3H]hypoxanthine incorporation assay. Format: functional, organism-based.

For 7 compounds, Ratio, EC50 and IC50 results are on record in ChEMBL document CHEMBL1154138, “Antioxidant C-glucosylxanthones from the leaves of Arrabidaea patellifera” (J Nat Prod, 2008).

As a reminder, the EC50 is the concentration giving half of the maximal effect. Turning to `O=C(/C=C/c1ccccc1)O[C@@H]1[C@@H](O)[C@H](c2c(O)cc3oc4cc(O)c(O)cc4c(=O)c3c2O)O[C@H](CO)[C@H]1O`, the Ratio in assay [1] came to 0.16. For the same compound, the EC50 in assay [2] turned out to be 980 nM.
Usually IC50 stands for the midpoint of a concentration-inhibition curve. In the assay on Plasmodium falciparum, `O=C(/C=C/c1ccc(O)cc1)O[C@@H]1[C@@H](O)[C@H](c2c(O)cc3oc4cc(O)c(O)cc4c(=O)c3c2O)O[C@H](CO)[C@H]1O` returned an IC50 of 18100 nM. In assay [1], the Ratio stood at 0.16. Further, the EC50 in assay [2] was determined as 830 nM.
On the same counts, the results for `O=C(O[C@@H]1[C@@H](O)[C@H](c2c(O)cc3oc4cc(O)c(O)cc4c(=O)c3c2O)O[C@H](CO)[C@H]1O)c1ccc(O)cc1` are 26500 nM, 0.11 and 980 nM.
For `O=C(/C=C/c1ccc(O)cc1)OC[C@H]1O[C@@H](c2c(O)cc3oc4cc(O)c(O)cc4c(=O)c3c2O)[C@H](O)[C@@H](O)[C@@H]1O`, the IC50 in the assay on Plasmodium falciparum was over 38200 nM. In addition, the Ratio in assay [1] is 0.23. Also, in assay [2], the EC50 amounted to 1480 nM.
`O=c1c2cc(O)c(O)cc2oc2cc(O)c([C@@H]3O[C@H](CO)[C@@H](O)[C@H](O)[C@H]3O)c(O)c12` [MANGIFERIN] showed an IC50 in the assay with Plasmodium falciparum of 23800 nM. Further, in assay [1], the Ratio amounted to 0.12. Also, the EC50 in assay [2] amounted to 1260 nM.
Turning to `O=C(/C=C/c1ccc(O)c(O)c1)O[C@@H]1[C@@H](O)[C@H](c2c(O)cc3oc4cc(O)c(O)cc4c(=O)c3c2O)O[C@H](CO)[C@H]1O`, the Ratio in assay [1] came to 0.1. The EC50 in assay [2] turned out to be 1180 nM.
The like results for `O=c1c(O)c(-c2ccc(O)c(O)c2)oc2cc(O)cc(O)c12` [QUERCETIN] were, in that order, 0.092 and 1000 nM.
